Source: ChEMBL document CHEMBL1833827, “Synthesis and anticandidal activity of new triazolothiadiazine derivatives” (Eur J Med Chem, 2011)
In brackets after ≈: the same amount, converted by molar mass.

Tests used:
[1] = test system: Candida tropicalis; assay: Antifungal activity against Candida tropicalis NRRL Y-12968 by NCCLS M27-A2 microbroth dilution method; format: functional
[2] = test system: Candida parapsilosis; assay: Antifungal activity against Candida parapsilosis NRRL Y-12696 by NCCLS M27-A2 microbroth dilution method; format: functional; settings: Lodderomyces parapsilosis
[3] = test system: Pichia kudriavzevii; assay: Antifungal activity against Candida krusei NRRL Y-7179 by NCCLS M27-A2 microbroth dilution method; format: functional
[4] = test system: Candida albicans; assay: Antifungal activity against Candida albicans clinical isolate by NCCLS M27-A2 microbroth dilution method; format: functional
[5] = test system: Nakaseomyces glabratus; assay: Antifungal activity against Candida glabrata clinical isolate (Osmangazi university) by NCCLS M27-A2 microbroth dilution method; format: functional
[6] = test system: Candida albicans; assay: Antifungal activity against Candida albicans ATCC 90028 by NCCLS M27-A2 microbroth dilution method; format: functional
[7] = test system: Candida albicans; assay: Antifungal activity against Candida albicans NRRL Y-12983 by NCCLS M27-A2 microbroth dilution method; format: functional
[8] = test system: NIH3T3; assay: Cytotoxicity against mouse NIH/3T3 cells after 24 hrs by MTT assay; format: cell-based; settings: NIH3T3, 24 h
In short: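 NIH/3T3 mouse fibroblasts (ATCC) grown in DMEM with 10% fetal calf serum, penicillin and streptomycin at 37 °C in 5% CO2. Cells were seeded at 2 × 10^4 cells/mL and preincubated 24 h. Compounds went from DMSO stocks diluted in medium (final DMSO <0.1%) at 0.5–500 µg/mL for 24 h. MTT was added at 0.5 mg/mL final for 4 h at 37 °C. Formazan was dissolved in DMSO and read at 540 nm. Triplicate wells per concentration. IC50 is the concentration reducing absorbance to 50% of control, reported as mean ± SD.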

[9] = test system: Nakaseomyces glabratus; assay: Antifungal activity against Candida glabrata clinical isolate (Anadolu university) by NCCLS M27-A2 microbroth dilution method; format: functional

SMILES | MIC [1] [µg/mL] | MIC [2] [µg/mL] | MIC [3] [µg/mL] | MIC [4] [µg/mL] | MIC [5] [µg/mL] | MIC [6] [µg/mL] | MIC [7] [µg/mL] | IC50 [8] [µg/mL] | MIC [9] [µg/mL]
Oc1ccc(CCc2nnc3n2N=C(c2ccccc2)CS3)cc1 | 90 (≈ 268 µM) | 180 (≈ 535 µM) | 370 (≈ 1100 µM) | 90 (≈ 268 µM) | 40 (≈ 119 µM) | 80 (≈ 238 µM) | 370 (≈ 1100 µM) | 31.6 (≈ 93.9 µM) | 180 (≈ 535 µM)
c1ccc(C2=Nn3c(CCC4CCCCC4)nnc3SC2)cc1 | 180 (≈ 551 µM) | 370 (≈ 1130 µM) | 180 (≈ 551 µM) | 90 (≈ 276 µM) | 90 (≈ 276 µM) | 90 (≈ 276 µM) | 180 (≈ 551 µM) | 433 (≈ 1330 µM) | 90 (≈ 276 µM)
Oc1ccc(CCc2nnc3n2N=C(c2ccc(F)cc2)CS3)cc1 | 1500 (≈ 4230 µM) | 1500 (≈ 4230 µM) | 180 (≈ 508 µM) | 180 (≈ 508 µM) | 1500 (≈ 4230 µM) | 1500 (≈ 4230 µM) | 1500 (≈ 4230 µM) | 367 (≈ 1030 µM) | 370 (≈ 1040 µM)
Cc1ccc(C2=Nn3c(CCc4ccc(O)cc4)nnc3SC2)cc1 | 1500 (≈ 4280 µM) | 370 (≈ 1060 µM) | 370 (≈ 1060 µM) | 750 (≈ 2140 µM) | 750 (≈ 2140 µM) | 750 (≈ 2140 µM) | 1500 (≈ 4280 µM) | 400 (≈ 1140 µM) | 750 (≈ 2140 µM)
Fc1ccc(C2=Nn3c(CCC4CCCCC4)nnc3SC2)cc1 | 750 (≈ 2180 µM) | 370 (≈ 1070 µM) | 90 (≈ 261 µM) | 370 (≈ 1070 µM) | 370 (≈ 1070 µM) | 90 (≈ 261 µM) | 90 (≈ 261 µM) | 106 (≈ 308 µM) | 90 (≈ 261 µM)
O=[N+]([O-])c1ccc(C2=Nn3c(CCC4CCCCC4)nnc3SC2)cc1 | 180 (≈ 485 µM) | 180 (≈ 485 µM) | 180 (≈ 485 µM) | 90 (≈ 242 µM) | 90 (≈ 242 µM) | 90 (≈ 242 µM) | 90 (≈ 242 µM) | 210 (≈ 565 µM) | 90 (≈ 242 µM)
CC(=O)N1CCN(c2ccc(OCC3COC(Cn4ccnc4)(c4ccc(Cl)cc4Cl)O3)cc2)CC1 (stereo not drawn) [KETOCONAZOLE] | 3 (≈ 5.65 µM) | 7 (≈ 13.2 µM) | 3 (≈ 5.65 µM) | 30 (≈ 56.5 µM) | 15 (≈ 28.2 µM) | 30 (≈ 56.5 µM) | 15 (≈ 28.2 µM) | – | 7 (≈ 13.2 µM)
Clc1ccc(C2=Nn3c(CCC4CCCCC4)nnc3SC2)cc1 | 90 (≈ 249 µM) | 20 (≈ 55.4 µM) | 370 (≈ 1030 µM) | 180 (≈ 499 µM) | 90 (≈ 249 µM) | 40 (≈ 111 µM) | 40 (≈ 111 µM) | 103 (≈ 285 µM) | 40 (≈ 111 µM)
Cc1ccc(C2=Nn3c(CCC4CCCCC4)nnc3SC2)cc1 | 750 (≈ 2200 µM) | 370 (≈ 1090 µM) | 180 (≈ 529 µM) | 90 (≈ 264 µM) | 90 (≈ 264 µM) | 180 (≈ 529 µM) | 90 (≈ 264 µM) | 198 (≈ 582 µM) | 180 (≈ 529 µM)
O=[N+]([O-])c1ccc(C2=Nn3c(CCc4ccc(O)cc4)nnc3SC2)cc1 | 90 (≈ 236 µM) | 40 (≈ 105 µM) | 180 (≈ 472 µM) | 90 (≈ 236 µM) | 90 (≈ 236 µM) | 90 (≈ 236 µM) | 750 (≈ 1970 µM) | 307 (≈ 804 µM) | 90 (≈ 236 µM)
Oc1ccc(CCc2nnc3n2N=C(c2ccc(Cl)cc2)CS3)cc1 | 750 (≈ 2020 µM) | 370 (≈ 998 µM) | 750 (≈ 2020 µM) | 750 (≈ 2020 µM) | 750 (≈ 2020 µM) | 750 (≈ 2020 µM) | 1500 (≈ 4040 µM) | 86.7 (≈ 234 µM) | 750 (≈ 2020 µM)
